Active and inactive are the calls of the source. The calls are words filed in the database; no cut-off is given here.
Key:
[1] = biological target: T1, Macrophage migration inhibitory factor (Homo sapiens) (UniProt P14174); assay: Inhibition of recombinant C-terminal His-tagged human MIF tautomerase activity expressed in Escherichia coli BL21 assessed as residual activity at 10 uM using PP as substrate preincubated for 10 mins and followed by substrate addition and measured for 3 mins by microplate reader analysis relative to control; conditions: time 13.0 min
T1 sequence (whole entry): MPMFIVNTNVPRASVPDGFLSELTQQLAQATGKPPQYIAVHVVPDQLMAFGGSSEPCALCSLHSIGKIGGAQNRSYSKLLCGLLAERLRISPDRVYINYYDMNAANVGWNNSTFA

HeLa [2] = assay: Induction of DNA damage in human HeLa cells by comet assay; type: toxicity, cell-based
HeLa [3] = assay: Inhibition of MNNG-induced DNA damage in human HeLa cells preincubated for 2 hrs followed by MNNG addition and measured after 2 hrs by gel electrophoresis assay; type: functional, cell-based; conditions: dose 1.2-100 µM, time 4.0 hrs
HeLa [4] = assay: Inhibition of MNNG-induced DNA damage in human HeLa cells preincubated for 2 hrs followed by MNNG addition and measured after 2 hrs by comet assay; type: functional, cell-based; conditions: time 4.0 hrs
Outline: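 Alkaline comet assay. HeLa cells were given 50 μM inhibitor or none for 2 h, then 10 μM MNNG for 2 h. Cells were embedded in 1% low-melt agarose and lysed overnight at 4 °C in alkaline lysis solution (pH > 13). Electrophoresis ran at pH > 12, 0.6 V/cm, 25 min. Slides were stained with 2.5 μg/mL PI, imaged by fluorescence microscopy and quantified by image analysis.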

HeLa [5] = assay: Protection against MNNG-induced parthanatos in human HeLa cells assessed as restoration of original phenotype at 3.7 to 100 uM; type: functional, cell-based; conditions: dose 3.7-100 µM, TDE = time-dependent effect
HeLa [6] = assay: Protection against MNNG-induced parthanatos in human HeLa cells assessed as cell viability preincubated for 3 hrs prior to MNNG addition and measured for 15 mins followed by fresh media replacement for 24 hrs by Hoechst 33342 and propidium iodide staining based flow cytometry analysis (reference value: 20 %); type: functional; conditions: time 1635 min; 27.25 h
Outline: (§1)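 HeLa cells in DMEM/10% FBS, 5×10^5 per well, were pretreated 3 h with 100 μM inhibitor, then given 50 μM MNNG for 15 min. Medium was replaced and cells were cultured 24 h. Trypsinized cells were stained with 7 μM Hoechst 33342 and 2 μM PI and analysed by flow cytometry. Hoechst-only cells were counted as live, Hoechst+PI cells as dead.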

HeLa [7] = assay: Protection against MNNG-induced parthanatos in human HeLa cells assessed as restoration of original phenotype after 0.5 to 3 hrs; type: functional, cell-based; conditions: time 0.5-3 hrs
[8] = biological target: T1, Macrophage migration inhibitory factor (Homo sapiens); assay: Reversible inhibition of recombinant human MIF tautomerase activity expressed in Escherichia coli BL21 assessed as recovery of enzyme activity at 25 uM using PP as substrate preincubated for 10 mins followed by substrate addition and measured after 20 mins by jump dilution method; conditions: time 30.0 min
HeLa [9] = assay: Inhibition of MIF nuclear translocation in human HeLa cells at 100 uM preincubated for 3 hrs followed by MNNG stimulation for 15 mins by immunofluorescence staining based confocal microscopic analysis; type: functional, cell-based; conditions: time 195.0 min
Outline: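 HeLa cells on coverslips got ±100 μM inhibitor for 3 h, then MNNG (50 μM, 15 min), and were incubated overnight. They were methanol-fixed and blocked with 2% BSA. MIF was stained with a rabbit polyclonal and Alexa488 secondary, AIF with a mouse monoclonal and Alexa647 secondary, and nuclei with NucBlue. Nuclear localization was imaged by confocal microscopy.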

HeLa [10] = assay: Protection against MNNG-induced parthanatos in human HeLa cells assessed as cell viability preincubated for 3 hrs prior to MNNG addition and measured for 15 mins followed by fresh media replacement for 24 hrs by Hoechst 33342 and propidium iodide staining based flow cytometry analysis; type: functional; conditions: time 1635.0 min; outline: as §1
HeLa [11] = assay: Inhibition of MNNG-induced DNA damage in human HeLa cells preincubated for 2 hrs followed by MNNG addition by gel electrophoresis assay; type: functional, cell-based; conditions: dose 50.0 µM, TDE = time-dependent effect

Question: Which Activity [1] does the source give for `O=C(NCCc1ccccc1)c1cn(-c2cccc3ncccc23)nn1` here?
Answer: 68%

Question: For `N#Cc1ccc(-n2cc(C(=O)Nc3ccc(Br)cc3)nn2)cc1`, which Activity [1] is on record?
Answer: 44%

Question: Which Activity (HeLa [2]) does the source give for `O=C(Nc1ccccc1)c1ccc(-n2cc(C(=O)NCc3cccs3)nn2)cc1` here?
Answer: Non-Toxic

Question: What about the inhibition (HeLa [3]) of the same compound?
Answer: Dose-Dependent Effect

Question: And the inhibition (HeLa [4])?
Answer: Active

Question: And the Activity (HeLa [5])?
Answer: Tde

Question: What about the Activity (HeLa [6]) of the same compound?
Answer: 50%

Question: And the Activity (HeLa [7])?
Answer: Dose-Dependent Effect

Question: And the inhibition [8]?
Answer: Active

Question: What about the inhibition (HeLa [9]) of the same compound?
Answer: Active

Question: What about the Activity (HeLa [10]) of the same compound?
Answer: Dose-Dependent Effect

Question: And the inhibition (HeLa [11])?
Answer: Tde

Reference: ChEMBL document CHEMBL5331118, “Allosteric Inhibitors of Macrophage Migration Inhibitory Factor (MIF) Interfere with Apoptosis-Inducing Factor (AIF) Co-Localization to Prevent Parthanatos” (J Med Chem, 2023)
